In ChEMBL document CHEMBL1128448, “Synthesis and antifungal activity of new azole derivatives containing an N-acylmorpholine ring” (1995):
In brackets after ≈: the same amount, converted by molar mass.

Assays:
Type in all cases: functional
Rhodotorula mucilaginosa = assay: In vitro evaluation of minimum inhibitory concentration against Rhodotorula rubra 16
Summary of the method: (§1)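 Stocks are 800 μg/mL in 50% ethanol. Each plate gets 10 μL of inoculum at 10^5 cfu/mL. Incubation at 25 °C, 48 h for yeasts and 120 h for dermatophytes and molds. Organisms are ATCC strains or clinical isolates.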

Mus sp. [1] = assay: In vivo evaluation of % survival rate after peroral administration on 3rd day at dose 2.5 mg/kg; conditions: Mus sp., po
Mus sp. [2] = assay: In vivo evaluation of % survival rate after peroral administration on 7th day at dose 1 mg/kg; conditions: route oral, 1 mg/kg
Candida parapsilosis = assay: In vitro evaluation of minimum inhibitory concentration against Candida parapsilosis 61; summary of the method: as §1
Mus sp. [3] = assay: In vivo evaluation of % survival rate after peroral administration on 5th day at dose 1 mg/kg; conditions: route oral, 1 mg/kg
Mus sp. [4] = assay: In vivo evaluation of % survival rate after peroral administration on 7th day at dose 2.5 mg/kg; conditions: Mus sp., po
Mus sp. [5] = assay: In vivo evaluation of % survival rate after peroral administration on 5th day at dose 2.5 mg/kg; conditions: Mus sp., po
Candida tropicalis = assay: In vitro evaluation of minimum inhibitory concentration against Candida tropicalis 2.11; summary of the method: as §1
[6] = tested on: Meyerozyma guilliermondii; assay: In vitro Evaluation of minimum inhibitory concentration against Candida guilliermondii 26; summary of the method: as §1
Mus sp. [7] = assay: In vivo evaluation of % survival rate after peroral administration on 9th day at dose 2.5 mg/kg; conditions: Mus sp., po
Aspergillus flavus = assay: In vivo Evaluation of minimum inhibitory concentration against Aspergillus flavus 19; conditions: in the assay text read “In vitro” for “In vivo”; summary of the method: as §1
Candida albicans [8] = assay: […] Evaluation of minimum inhibitory concentration against Candida albicans 406; summary of the method: as §1
Candida albicans [9] = assay: […] Evaluation of minimum inhibitory concentration against Candida albicans 60; summary of the method: as §1
Candida albicans [10] = assay: In vitro Evaluation of minimum inhibitory concentration against Candida albicans 76; summary of the method: as §1
Kluyveromyces marxianus = assay: In vitro evaluation of minimum inhibitory concentration against Candida pseudotropicalis 13; summary of the method: as §1
Mus sp. [11] = assay: In vivo evaluation of % survival rate after peroral administration on 9th day at dose 1 mg/kg; conditions: route oral, 1 mg/kg

SMILES: C[C@H]1N(C(=O)c2ccc(C(F)(F)F)cc2)CC(=O)O[C@@]1(Cn1cncn1)c1ccc(Cl)cc1Cl (racemic)
- MIC (Rhodotorula mucilaginosa): 80 mg/L (≈ 156 µM)
- survival at 2.5 mg/kg (Mus sp. [1]): 100%
- Survival (Mus sp. [2]): 55%
- MIC (Candida parapsilosis): 40 mg/L (≈ 77.9 µM)
- Survival (Mus sp. [3]): 80%
- survival at 2.5 mg/kg (Mus sp. [4]): 100%
- survival at 2.5 mg/kg (Mus sp. [5]): 100%
- MIC (Candida tropicalis): 80 mg/L (≈ 156 µM)
- MIC [6]: 80 mg/L (≈ 156 µM)
- survival at 2.5 mg/kg (Mus sp. [7]): 100%
- MIC (Aspergillus flavus): > 80 mg/L
- MIC (Candida albicans [8]): 5 mg/L (≈ 9.74 µM)
- MIC (Candida albicans [9]): 10 mg/L (≈ 19.5 µM)
- MIC (Candida albicans [10]): 20 mg/L (≈ 39 µM)
- MIC (Kluyveromyces marxianus): 20 mg/L (≈ 39 µM)
- Survival (Mus sp. [11]): 45%
